Laboratory results taken from ChEMBL document CHEMBL1142101, “Cytotoxic diterpenoids from the bark of Pseudolarix kaempferi and their structure-activity relationships” (J Nat Prod, 2007).

Columns and labels:
[1] = Cytotoxicity against human BGC823 cells after 48 hrs by MTT assay; assay type: cell-based, BGC-823; settings: for Activity: human, bgc-823, 48 h; for IC50: Homo sapiens, BGC-823, 48 h
Outline: (§1)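 Cells seeded in 96-well plates and exposed to serial dilutions of test compound spanning 10-2 to 102 µM. Incubated 48 h at 37 °C in humidified air with 5% CO2. Growth inhibition read by MTT. IC50 taken as the concentration (µM) giving 50% inhibition of cell growth.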

[2] = Cytotoxicity against human Bel7402 cells after 48 hrs by MTT assay; assay type: cell-based, Bel-7402; settings: for Activity: human, bel-7402, 48 h; outline: as §1
[3] = test system: HL-60; assay: Cytotoxicity against human HL60 cells after 48 hrs by MTT assay; assay type: cell-based; settings: for Activity: human, hl-60, 48 h; for IC50: Homo sapiens, HL-60, 48 h; outline: as §1
[4] = Homo sapiens, Bel-7402, 48 h, read-out: IC50

| Structure (SMILES) | Activity [1] | Activity [2] | Activity [3] | IC50 ([2]; bel-7402) | IC50 [1] | IC50 [2, 4] | IC50 [3] |
| --- | --- | --- | --- | --- | --- | --- | --- |
| COC(=O)C1=CC[C@@]23CC[C@@H]([C@@](C)(/C=C/C=C(\C)C(=O)OCC(O)CO)OC2=O)[C@@]3(O)CC1 (stereo partly drawn) | Not Active | Not Active | Not Active |  |  |  |  |
| CC1=CC[C@@]23CC[C@@H]([C@@](C)(/C=C/C=C(\C)C(=O)OCC(O)CO)OC2=O)[C@@]3(O)CC1 (stereo partly drawn) | Not Active | Not Active | Not Active |  |  |  |  |
| CC1=CC[C@@]23CC[C@@H]([C@@](C)(/C=C/C=C(\C)C(=O)O[C@@H]4O[C@H](CO)[C@@H](O)[C@H](O)[C@H]4O)OC2=O)[C@@]3(O)CC1 | Not Active |  | Not Active | Not Active |  |  |  |
| CC1=CC[C@@]23CC[C@@H]([C@@](C)(/C=C/C=C(\C)C(=O)O)OC2=O)[C@@]3(O)CC1 [DEACETYLPSEUDOLARIC ACID A] | Not Active | Not Active | Not Active |  |  |  |  |
| O=c1[nH]cc(F)c(=O)[nH]1 [FLUOROURACIL] |  |  |  |  | 31.2 µM | 23.2 µM | 0.16 µM |
| CC(=O)O[C@]12CCC(C)=CC[C@]13CC[C@H]2[C@@](C)(/C=C/C=C(\C)C(=O)O)OC3=O [PSEUDOLARIC ACID A] |  |  |  |  | > 100 µM | > 100 µM | 1.51 µM |
| COC(=O)C1=CC[C@@]23CC[C@@H]([C@@](C)(/C=C/C=C(\C)C(=O)O)OC2=O)[C@@]3(OC(C)=O)CC1 [PSEUDOLARIC ACID B] |  |  |  |  | > 100 µM | > 100 µM | 0.59 µM |
| CC(=O)O[C@]12CCC(C(=O)O)=CC[C@]13CC[C@H]2[C@@](C)(/C=C/C=C(\C)C(=O)O)OC3=O [PSEUDOLARIC ACID C2] |  | Not Active | Not Active |  | > 100 µM |  |  |
| COC(=O)C1=CC[C@@]23CC[C@@H]([C@@](C)(/C=C/C=C(\C)C(=O)O)OC2=O)[C@@]3(O)CC1 [PSEUDOLARIC ACID C] | Not Active |  | Not Active | Not Active |  |  |  |
| CC(=O)O[C@]12CC=C(C)C(=O)C[C@]13CC[C@H]2[C@@](C)(/C=C/C=C(\C)C(=O)O)OC3=O [PSEUDOLARIC ACID F] | Not Active |  |  |  |  | > 100 µM | 55.4 µM |
| CC(=O)O[C@]12CC=C(C)[C@H](O)C[C@]13CC[C@H]2[C@@](C)(/C=C/C=C(\C)C(=O)O)OC3=O [PSEUDOLARIC ACID G] |  |  |  |  | > 100 µM | > 100 µM | 11 µM |
